# Assays:
# Type in all cases: functional
# [1] = system: Escherichia coli; experiment: Antimicrobial activity in Escherichia coli DIH-1 expressing beta-lactamase VIM-19 by Etest
# In short: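 MICs read by Etest on Mueller-Hinton agar incubated at 37°C. Susceptibility was categorized according to CLSI guidelines. Transconjugants were obtained in E. coli J53 by liquid mating at 37°C, with selection on agar containing amoxicillin (50 μg/ml) and azide (100 μg/ml).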
# [2] = system: Klebsiella pneumoniae; experiment: Antimicrobial activity in Klebsiella pneumoniae DIH-2 clinical isolate expressing beta-lactamase VIM-19 by Etest
# [3] = system: Escherichia coli; experiment: microbe, parasite or virus in culture; details: TOP10
# [4] = system: Escherichia coli; experiment: microbe, parasite or virus in culture; details: TOP10; remark: listed apart in the source
# [5] = system: Escherichia coli; experiment: Antimicrobial activity in Escherichia coli J53 transconjugate with Escherichia coli DIH-1 expressing natural plasmid containing beta-lactamase VIM-19
# In short: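 Transconjugants came from liquid mating-out at 37°C with azide-resistant E. coli J53 as recipient, selected on agar with amoxicillin (50 μg/ml) plus azide (100 μg/ml). MICs were then read by Etest on Mueller-Hinton agar at 37°C and interpreted per CLSI.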
# [6] = system: Escherichia coli; experiment: Antimicrobial activity in Escherichia coli TOP10 strain
# In short: (§1)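 MICs were determined by Etest on Mueller-Hinton agar plates incubated at 37°C. Susceptibility was interpreted according to CLSI guidelines.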
# [7] = system: Escherichia coli; experiment: Antimicrobial activity in Escherichia coli J53 strain; in short: as §1
# [8] = system: Escherichia coli; experiment: microbe, parasite or virus in culture; details: TOP10; remark: listed apart in the source
# [9] = system: Escherichia coli; experiment: microbe, parasite or virus in culture; details: TOP10; remark: listed apart in the source
Compound,MIC [1] [µg/mL],MIC [2] [µg/mL],MIC [3] [µg/mL],MIC [4] [µg/mL],MIC [5] [µg/mL],MIC [6] [µg/mL],MIC [7] [µg/mL],MIC [8] [µg/mL],MIC [9] [µg/mL]
CO/N=C(\C(=O)N[C@@H]1C(=O)N2C(C(=O)O)=C(COC(N)=O)CS[C@H]12)c1ccco1 [CEFUROXIME],> 512,> 512,> 512,> 512,> 512,2,4,–,–
C[C@@H](O)[C@H]1C(=O)N2C(C(=O)O)=C(SCCNC=N)C[C@H]12 [IMIPENEM ANHYDROUS],–,8,–,–,4,–,–,–,–
C[C@@H](O)[C@H]1C(=O)N2C(C(=O)O)=C(S[C@@H]3CN[C@H](C(=O)N(C)C)C3)[C@H](C)[C@H]12 [MEROPENEM],–,4,1,1,0.5,0.016,0.016,0.25,0.25

# Source: ChEMBL document CHEMBL1212781, “VIM-19, a metallo-beta-lactamase with increased carbapenemase activity from Escherichia coli and Klebsiella pneumoniae” (2010)
